Data reported in ChEMBL document CHEMBL4152221, “Synthesis and structure-activity relationship of furoquinolinediones as inhibitors of Tyrosyl-DNA phosphodiesterase 2 (TDP2)” (Eur J Med Chem, 2018).
Active and inactive are the calls of the source. No rule for the calls is given here.

Key:
[1] = biological target: T1, Tyrosyl-DNA phosphodiesterase 2 (Homo sapiens, UniProt O95551); experiment: Inhibition of recombinant human TDP2 using TY18 (alpha-[32P]-cordycepin-3'-labeled) as substrate after 15 mins by PAGE analysis
T1 sequence (O95551 whole entry): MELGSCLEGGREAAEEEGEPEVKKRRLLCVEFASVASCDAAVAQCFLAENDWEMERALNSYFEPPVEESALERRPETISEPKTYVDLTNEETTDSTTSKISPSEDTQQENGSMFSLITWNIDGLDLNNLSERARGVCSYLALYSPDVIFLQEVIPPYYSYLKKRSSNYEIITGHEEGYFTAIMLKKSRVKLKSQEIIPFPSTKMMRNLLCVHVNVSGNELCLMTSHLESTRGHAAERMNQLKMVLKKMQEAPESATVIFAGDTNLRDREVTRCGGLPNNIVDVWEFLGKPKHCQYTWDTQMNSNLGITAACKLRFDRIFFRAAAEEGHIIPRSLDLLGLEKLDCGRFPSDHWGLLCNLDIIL
Procedure, shortened: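 32P-cordycepin-3'-labeled TY18 substrate at 1 nM with 25 pM recombinant human TDP2, 15 min at room temperature. Buffer: 50 mM Tris-HCl pH 7.5, 80 mM KCl, 5 mM MgCl2, 0.1 mM EDTA, 1 mM DTT, 40 μg/mL BSA, 0.01% Tween 20. Six or eight three-fold dilutions up to 111 μM. Gel densitometry; IC50 is mean ± SD of ≥3 independent experiments. Positive control: SV-163.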

[2] = biological target: T1, Tyrosyl-DNA phosphodiesterase 2; experiment: Inhibition of human TDP2 expressed in TDP2 deficient chicken DT40 whole cell extracts using TY19 DNA as substrate after 15 mins by PAGE analysis
Procedure, shortened: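 Extract from 1×10^7 TDP2-knockout DT40 cells complemented with human TDP2, lysed 15 min on ice, spun at 12000 g for 10 min, stored at -80 °C. TY19 substrate at 1 nM with 5 μg/mL extract, ±inhibitor, 15 min at room temperature in LMP2 buffer. Gel densitometry. IC50 is mean ± SD of ≥3 independent experiments.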

[3] = biological target: Tyrosyl-DNA phosphodiesterase 1 (Homo sapiens, UniProt Q9NUW8); experiment: Inhibition of recombinant TDP1 (unknown origin) at 111 uM using 5'-[32P]-labeled N14Y as substrate after 15 mins by PAGE analysis
Procedure, shortened: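 5'-32P-labeled N14Y (3'-phosphotyrosyl single-stranded oligo) at 1 nM with 10 pM recombinant TDP1, 15 min at room temperature. Three-fold dilutions up to 111 μM. Gels scanned and quantified by densitometry. Positive control: AM-8-3.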

Chain of Tyrosyl-DNA phosphodiesterase 1 (Q9NUW8 whole entry): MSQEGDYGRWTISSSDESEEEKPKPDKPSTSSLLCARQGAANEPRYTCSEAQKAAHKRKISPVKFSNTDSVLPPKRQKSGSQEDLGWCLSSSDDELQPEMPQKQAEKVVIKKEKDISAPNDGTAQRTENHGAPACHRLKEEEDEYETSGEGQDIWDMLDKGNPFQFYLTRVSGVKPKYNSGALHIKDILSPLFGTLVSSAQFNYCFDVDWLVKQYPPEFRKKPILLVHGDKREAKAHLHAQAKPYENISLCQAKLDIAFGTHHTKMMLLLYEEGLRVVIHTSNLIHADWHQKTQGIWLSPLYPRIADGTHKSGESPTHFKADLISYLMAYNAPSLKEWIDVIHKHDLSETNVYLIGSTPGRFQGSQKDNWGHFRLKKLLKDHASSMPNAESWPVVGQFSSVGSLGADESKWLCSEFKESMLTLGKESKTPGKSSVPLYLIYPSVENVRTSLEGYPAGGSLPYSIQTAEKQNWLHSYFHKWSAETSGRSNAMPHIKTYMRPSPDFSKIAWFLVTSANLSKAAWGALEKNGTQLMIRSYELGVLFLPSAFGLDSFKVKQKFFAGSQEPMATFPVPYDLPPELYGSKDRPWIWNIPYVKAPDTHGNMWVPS

Compound	IC50 [1]	IC50 [2]	inhibition [3]
Cc1oc2c(c1C(=O)OCCc1ccccc1)C(=O)c1ncccc1C2=O	53 µM	24 µM	inactive
Cc1oc2c(c1C(=O)Oc1ccc(Br)cc1)C(=O)c1ncccc1C2=O	35 µM	12 µM	inactive
Cc1oc2c(c1C(=O)Nc1cccc(Cl)c1)C(=O)c1ncccc1C2=O	> 111 µM	–	inactive
Cc1oc2c(c1C(=O)Oc1ccc(NC(=O)OC(C)(C)C)cc1)C(=O)c1ncccc1C2=O	88 µM	–	inactive
Cc1oc2c(c1C(=O)OCCC[n+]1ccc(N(C)C)cc1)C(=O)c1ncccc1C2=O	43 µM	38 µM	inactive
CCNC(=O)c1c(C)oc2c1C(=O)c1cccnc1C2=O	> 111 µM	–	inactive
Cc1oc2c(c1C(=O)Oc1ccc(C(=O)c3ccccc3)cc1)C(=O)c1ncccc1C2=O	> 111 µM	–	inactive
Cc1cnc2c(c1)C(=O)c1occ(C)c1C2=O	> 111 µM	–	inactive
Cc1oc2c(c1C(=O)Nc1cccc(Cl)c1)C(=O)c1cccnc1C2=O	> 111 µM	–	inactive
Cc1oc2c(c1C(=O)Nc1ccccc1O)C(=O)c1ncccc1C2=O	> 111 µM	–	inactive
Cc1oc2c(c1C(=O)OCCC[n+]1ccccc1)C(=O)c1ncccc1C2=O	32 µM	24 µM	inactive
Cc1oc2c(c1C(=O)Oc1ccc(N)cc1)C(=O)c1ncccc1C2=O	19 µM	–	inactive
Cc1oc2c(c1C(=O)OCC(F)(F)F)C(=O)c1ncccc1C2=O	28 µM	24 µM	inactive
Cc1oc2c(c1C(=O)OC[C@H](O)CO)C(=O)c1ncccc1C2=O	50 µM	15 µM	inactive
Cc1oc2c(c1C(=O)Nc1ccccc1)C(=O)c1ncccc1C2=O	> 111 µM	–	inactive
Cc1oc2c(c1C(=O)OCCOCCO)C(=O)c1ncccc1C2=O	22 µM	13 µM	inactive
Cc1oc2c(c1C(=O)Oc1cccc(C#N)c1)C(=O)c1ncccc1C2=O	12 µM	10 µM	inactive
COC(=O)c1c(C)oc2c1C(=O)c1ncccc1C2=O	26 µM	12 µM	inactive
COP(=O)(OC)c1c(C)oc2c1C(=O)c1ncccc1C2=O	> 111 µM	–	inactive
Cc1oc2c(c1C(=O)Oc1ccc3c(c1)OCO3)C(=O)c1ncccc1C2=O	> 111 µM	> 111 µM	inactive
C=CC(=O)Nc1cccc(OC(=O)c2c(C)oc3c2C(=O)c2ncccc2C3=O)c1	71 µM	–	inactive

Compound	IC50 [1]	IC50 [2]	inhibition [3]
Cc1oc2c(c1C(=O)Oc1ccccc1NC(=O)OC(C)(C)C)C(=O)c1ncccc1C2=O	36 µM	–	inactive
COC(=O)[C@H](Cc1ccc(OC(=O)c2c(C)oc3c2C(=O)c2ncccc2C3=O)cc1)NC(C)=O	23 µM	17 µM	inactive
COP(=O)(CCOC(=O)c1c(C)oc2c1C(=O)c1ncccc1C2=O)OC	9 µM	17 µM	inactive
Cc1oc2c(c1-c1nc3ccccc3o1)C(=O)c1ncccc1C2=O	> 111 µM	–	inactive
Cc1oc2c(c1C(=O)OCCCCCO)C(=O)c1ncccc1C2=O	45 µM	19 µM	inactive
Cc1oc2c(c1C(=O)OCC(O)CO)C(=O)c1ncccc1C2=O (stereo not drawn)	20 µM	11 µM	inactive
Cc1oc2c(c1C(=O)OCCC#N)C(=O)c1ncccc1C2=O	14 µM	13 µM	inactive
CCOC(=O)c1c(C)oc2c1C(=O)c1cccnc1C2=O	43 µM	54 µM	inactive
COc1ccc(NC(=O)c2c(C)oc3c2C(=O)c2ncccc2C3=O)cc1	> 111 µM	–	inactive
Cc1oc2c(c1C(=O)Oc1ccc3ccccc3c1)C(=O)c1ncccc1C2=O	> 111 µM	–	inactive
Cc1oc2c(c1C(=O)OCC(=O)O)C(=O)c1ncccc1C2=O	51 µM	37 µM	inactive
Cc1oc2c(c1C(=O)Oc1cccc(N)c1)C(=O)c1ncccc1C2=O	16 µM	12 µM	inactive
Cc1oc2c(c1C(=O)Oc1ccc(C#N)cc1)C(=O)c1ncccc1C2=O	15 µM	13 µM	inactive
Cc1oc2c(c1C(=O)OCCc1cn(CCC(=O)O)nn1)C(=O)c1ncccc1C2=O	20 µM	16 µM	inactive
Cc1oc2c(c1C(=O)Oc1cccc(NC(=O)OC(C)(C)C)c1)C(=O)c1ncccc1C2=O	31 µM	–	inactive
Cc1oc2c(c1C(=O)Oc1ccccc1Cl)C(=O)c1ncccc1C2=O	10 µM	14 µM	inactive
CCOC(=O)c1n[nH]c2c1C(=O)c1cccnc1C2=O	> 111 µM	–	inactive
CCOC(=O)c1c2c(n(C)c1C)C(=O)c1ncccc1C2=O	> 111 µM	–	inactive
CCOC(=O)c1n[nH]c2c1C(=O)c1ncccc1C2=O	> 111 µM	–	inactive
Cc1oc2c(c1C(=O)OCCc1cn(CCCO)nn1)C(=O)c1ncccc1C2=O	66 µM	72 µM	inactive
Cc1oc2c(c1C(=O)Oc1cccc(Cl)c1)C(=O)c1ncccc1C2=O	14 µM	11 µM	inactive

Compound	IC50 [1]	IC50 [2]	inhibition [3]
Cc1oc2c(c1C(=O)Oc1ccccc1O)C(=O)c1cccnc1C2=O	29 µM	39 µM	inactive
Cc1oc2c(c1C(=O)Oc1ccccc1C#N)C(=O)c1ncccc1C2=O	> 111 µM	> 111 µM	inactive
Cc1oc2c(c1C(=O)Oc1cccnc1)C(=O)c1ncccc1C2=O	8.8 µM	7.7 µM	inactive
CC(=O)c1c(C)oc2c1C(=O)c1ncccc1C2=O	35 µM	36 µM	inactive
Cc1oc2c(c1C(=O)Oc1ccc(S(C)(=O)=O)cc1)C(=O)c1ncccc1C2=O	14 µM	16 µM	inactive
C#CCCOC(=O)c1c(C)oc2c1C(=O)c1ncccc1C2=O	22 µM	15 µM	inactive
Cc1oc2c(c1C(=O)Oc1cccc(-c3cn(CCCO)nn3)c1)C(=O)c1ncccc1C2=O	8.1 µM	8.3 µM	inactive
COP(=O)(OC)c1c(C)oc2c1C(=O)c1cccnc1C2=O	99 µM	–	inactive
Cc1oc2c(c1C(=O)OCCCCO)C(=O)c1ncccc1C2=O	26 µM	12 µM	inactive
Cc1oc2c(c1C(=O)Oc1ccc(Cl)cc1)C(=O)c1ncccc1C2=O	11 µM	7.5 µM	inactive
CCOC(=O)c1c(C)[nH]c2c1C(=O)c1cccnc1C2=O	> 111 µM	–	inactive
CC(=O)c1c(C)oc2c1C(=O)c1cccnc1C2=O	> 111 µM	–	inactive
Cc1oc2c(c1C(=O)Oc1cccc(-c3cn(CCC(=O)O)nn3)c1)C(=O)c1ncccc1C2=O [listing 1 of 3 here]	22 µM	13 µM	–
C=CC(=O)Nc1ccc(OC(=O)c2c(C)oc3c2C(=O)c2ncccc2C3=O)cc1	68 µM	–	inactive
Cc1oc2c(c1C(=O)Oc1cccc(-c3cn(CCC(=O)O)nn3)c1)C(=O)c1ncccc1C2=O [listing 2 of 3 here]	–	–	inactive
CCNC(=O)c1c(C)oc2c1C(=O)c1ncccc1C2=O	> 111 µM	–	inactive
Cc1oc2c(c1C(=O)Oc1ccc(OCCCN3CCOCC3)cc1)C(=O)c1ncccc1C2=O	51 µM	–	inactive
COP(=O)(OC)Oc1ccc(OC(=O)c2c(C)oc3c2C(=O)c2ncccc2C3=O)cc1	31 µM	–	inactive
Cc1oc2c(c1C(=O)Oc1cccc(-c3cn(CCC(=O)O)nn3)c1)C(=O)c1ncccc1C2=O [listing 3 of 3 here]	50 µM	28 µM	–
